Data as given in ChEMBL document CHEMBL1142616, “New diketopiperazine alkaloids from Penicillium fellutanum” (J Nat Prod, 2000).
The source made the active and inactive calls.

Experiments:
Assay type in all cases: functional, cell-based
[1] = tested on: HeLa; assay: Cytotoxicity against human HeLa cells after 72 hrs
How it was run: (§1)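 Cells were exposed for 72 h of cultivation; L-929 mouse fibroblasts and HeLa human cells grown adherent, K-562 human leukemia cells grown nonadherent. Result given as IC50 in µg/mL.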

[2] = tested on: K562; assay: Cytotoxicity against human K562 cells after 72 hrs; how it was run: as §1
[3] = tested on: L929; assay: Cytotoxicity against mouse L929 cells after 72 hrs; how it was run: as §1

Measured: Activity

O=C1N[C@@H](Cc2c[nH]c3ccccc23)C(=O)N[C@H]1Cc1c[nH]c2ccccc12
inactive: all assays above

C=CC(C)(C)c1[nH]c2ccccc2c1C[C@@H]1NC(=O)[C@H](Cc2c(C(C)(C)C=C)[nH]c3ccccc23)NC1=O
inactive: all assays above

C=CC(C)(C)c1[nH]c2ccccc2c1C[C@@H]1NC(=O)[C@H](Cc2c[nH]c3ccccc23)NC1=O
inactive: all assays above
